Experiments:
[1] = Cytotoxicity against MDCK cells after 48 hrs by MTT assay; format: cell-based, Canis lupus familiaris; details: dog, read-out: CTD50
In short: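 MDCK monolayers were grown in MEM with 5% fetal calf serum and washed with serum-free MEM. They were exposed to serial twofold dilutions from 5 mg/ml DMSO stocks for 48 h at 37 °C. CTD50 was derived from this.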

[2] = Selectivity index, ratio of CTD50 for MDCK cells to ED50 for influenza virus A/California/07/09 (H1N1) pdm09; format: toxicity, cell-based; details: dog, read-out: Selectivity Index
Influenza A virus = experiment: Antiviral activity against Influenza virus A/California/07/09 (H1N1) pdm09 infected in MDCK cells after 48 hrs followed by incubated in chicken erythrocytes for 1 hr by hemagglutinination based end-point dilution method; format: functional, Influenza A virus (A/California/07/2009(H1N1)); details: read-out: ED50 (the source's name)
In short: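 MDCK cells were pretreated for 1 h at 37 °C with serial twofold compound dilutions in MEM containing 2 mM arginine, 2 mM glutamine and trypsin. They were then infected and cultured at 36 °C for 48 h. Supernatant was mixed with 1% chicken erythrocytes for 1 h at room temperature. Titer was read as the end-point dilution giving hemagglutination in 50% of wells. ED50 is the concentration halving virus production versus untreated control.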

[3] = Selectivity index, ratio of cytotoxicity against human CEM cells to Antiviral activity against HIV1 RF; format: toxicity, cell-based, CCRF-CEM; details: read-out: Selectivity Index
RAW264.7 [4] = experiment: Antiinflammatory activity in mouse RAW264.7 cells assessed as inhibition of LPS-induced TNFalpha level; format: functional, cell-based
RAW264.7 [5] = experiment: Antiinflammatory activity in mouse RAW264.7 cells assessed as inhibition of LPS-induced iNOS protein synthesis; format: functional, cell-based

CC(=O)C1=C(O)C=C2O[C@]34O[C@@]3(C(C)=O)C(=O)C(C)=C(O)[C@]4(O)[C@]2(C)C1=O
CC50 at 48 h [1]: 221 µM
selectivity ratio [2]: 8
EC50 (Influenza A virus; Influenza A virus, pdm09, MDCK): 27.7 µM

CC(=O)c1c(O)c(C)c(O)c2c1OC1=Cc3c(c(C)nn3-c3ccccc3)C(=O)[C@]12C
CC50 at 48 h [1]: 522 µM
selectivity ratio [2]: 9
EC50 (Influenza A virus; Influenza A virus, pdm09, MDCK): 57.8 µM

CC(=O)c1c(O)c(C)c(O)c2c1OC1=CC(=O)/C(=C(/C)Nc3ccc(Cl)cc3)C(=O)[C@@]12C
CC50 at 48 h [1]: 172 µM
selectivity ratio [2]: 6.9
EC50 (Influenza A virus; Influenza A virus, pdm09, MDCK): 25.1 µM

NC(=O)c1ncn([C@@H]2O[C@H](CO)[C@@H](O)[C@H]2O)n1 [RIBAVIRIN]
CC50 at 48 h [1]: > 2000 µM
selectivity ratio [2]: > 81
EC50 (Influenza A virus; Influenza A virus, pdm09, MDCK): 24.6 µM

CC(=O)c1c(O)c(C)c(O)c2c1OC1=CC(=O)/C(=C(/C)NCC(=O)O)C(=O)[C@@]12C
CC50 at 48 h [1]: 67.3 µM
selectivity ratio [2]: 6
EC50 (Influenza A virus): 11.2 µM

CC(=O)c1c(O)c(C)c(O)c2c1OC1=CC(=O)/C(=C(/C)Nc3cccc(F)c3)C(=O)[C@]12C
CC50 at 48 h [1]: 35.3 µM
selectivity ratio [2]: 8.8
EC50 (Influenza A virus; Influenza A virus, pdm09, MDCK): 4 µM

CC(=O)c1c(O)c(C)c(O)c2c1OC1=CC(=O)/C(=C(/C)NCCC(=O)O)C(=O)[C@]12C
CC50 at 48 h [1]: 400 µM
selectivity ratio [2]: 1
EC50 (Influenza A virus; Influenza A virus, pdm09, MDCK): 400 µM

CC(=O)c1c(O)c(C)c(O)c2c1OC1=CC(=O)/C(=C(/C)Nc3ccc(Br)cc3)C(=O)[C@@]12C
CC50 at 48 h [1]: 193 µM
selectivity ratio [2]: 9.6
EC50 (Influenza A virus; Influenza A virus, pdm09, MDCK): 20.2 µM

CC(=O)c1c(O)c(C)c(O)c2c1OC1=CC(=O)/C(=C(/C)Nc3ccc(Br)cc3)C(=O)[C@]12C
CC50 at 48 h [1]: 154 µM
selectivity ratio [2]: 5.1
EC50 (Influenza A virus; Influenza A virus, pdm09, MDCK): 30.4 µM

CC(=O)C1=C(O)C=C2O[C@]34O[C@@]3(C(C)=O)C(=O)C(C)=C(O)[C@]4(O)[C@@]2(C)C1=O
CC50 at 48 h [1]: 190 µM
selectivity ratio [2]: 37.3
EC50 (Influenza A virus; Influenza A virus, pdm09, MDCK): 5.1 µM

CC(=O)c1c(O)c(C)c(O)c2c1OC1=CC(=O)/C(=C(/C)NCC(=O)O)C(=O)[C@]12C
CC50 at 48 h [1]: 197 µM
selectivity ratio [2]: 18.4
EC50 (Influenza A virus): 10.7 µM

CC(=O)c1c(O)c(C)c(O)c2c1OC1=CC(=O)/C(=C(/C)NCC(F)(F)C(F)F)C(=O)[C@@]12C
CC50 at 48 h [1]: 31.1 µM
selectivity ratio [2]: 19.4
EC50 (Influenza A virus; Influenza A virus, pdm09, MDCK): 1.6 µM

CC(=O)C1=C(O)C=C2Oc3c(C(C)=O)c(O)c(C)c(O)c3[C@]2(C)C1=O [(-)-USNIC ACID]
CC50 at 48 h [1]: 209 µM
selectivity ratio [2]: 14.4
EC50 (Influenza A virus; Influenza A virus, pdm09, MDCK): 14.5 µM

CC(=O)c1c(O)c(C)c(O)c2c1OC1=CC(=O)/C(=C(/C)Nc3ccc(F)cc3)C(=O)[C@]12C
CC50 at 48 h [1]: 350 µM
selectivity ratio [2]: 3.9
EC50 (Influenza A virus; Influenza A virus, pdm09, MDCK): 90.4 µM

CC(=O)C1=C(O)C=C2Oc3c(C(C)=O)c(O)c(C)c(O)c3[C@@]2(C)C1=O [(+)-USNIC ACID]
CC50 at 48 h [1]: 305 µM
selectivity ratio [3]: 3
selectivity ratio [2]: 5.9
IC50 (RAW264.7 [4]): 12.8 µM
IC50 (RAW264.7 [5]): 4.7 µM
EC50 (Influenza A virus): 51.7 µM

CC(=O)c1c(O)c(C)c(O)c2c1OC1=CC(=O)/C(=C(/C)Nc3cccc(F)c3)C(=O)[C@@]12C
CC50 at 48 h [1]: 61.3 µM
selectivity ratio [2]: 4.8
EC50 (Influenza A virus; Influenza A virus, pdm09, MDCK): 12.7 µM

CC(N)C12CC3CC(CC(C3)C1)C2 (configuration not stated) [RIMANTADINE]
CC50 at 48 h [1]: 284 µM
selectivity ratio [2]: 5
EC50 (Influenza A virus; Influenza A virus, pdm09, MDCK): 56.9 µM

CC(=O)c1c(O)c(C)c(O)c2c1OC1=CC(=O)/C(=C(/C)NCCC(=O)O)C(=O)[C@@]12C
CC50 at 48 h [1]: 162 µM
selectivity ratio [2]: 23.5
EC50 (Influenza A virus; Influenza A virus, pdm09, MDCK): 6.9 µM

CC(=O)c1c(O)c(C)c(O)c2c1OC1=CC(=O)/C(=C(/C)Nc3ccc(Cl)cc3)C(=O)[C@]12C
CC50 at 48 h [1]: 153 µM
selectivity ratio [2]: 11.7
EC50 (Influenza A virus; Influenza A virus, pdm09, MDCK): 13.1 µM

CC(=O)c1c(O)c(C)c(O)c2c1OC1=Cc3c(c(C)nn3-c3ccccc3)[C@@H](O)[C@]12C
CC50 at 48 h [1]: 71.8 µM
selectivity ratio [2]: 6.8
EC50 (Influenza A virus; Influenza A virus, pdm09, MDCK): 10.5 µM

CC(=O)c1c(O)c(C)c(O)c2c1OC1=Cc3c(c(C)nn3-c3ccccc3)[C@@H](O)[C@@]12C
CC50 at 48 h [1]: 78.9 µM
selectivity ratio [2]: 13.2
EC50 (Influenza A virus; Influenza A virus, pdm09, MDCK): 6 µM

CC(=O)c1c(O)c(C)c(O)c2c1OC1=CC(=O)/C(=C(/C)NCC(F)(F)C(F)F)C(=O)[C@]12C
CC50 at 48 h [1]: 397 µM
selectivity ratio [2]: 10.2
EC50 (Influenza A virus; Influenza A virus, pdm09, MDCK): 38.9 µM

CC(=O)c1c(O)c(C)c(O)c2c1OC1=CC(=O)/C(=C(/C)Nc3ccc(F)cc3)C(=O)[C@@]12C
CC50 at 48 h [1]: 208 µM
selectivity ratio [2]: 8.8
EC50 (Influenza A virus; Influenza A virus, pdm09, MDCK): 23.6 µM

CC(=O)c1c(O)c(C)c(O)c2c1OC1=CC(=O)/C(=C(/C)Nc3cccc(Br)c3)C(=O)[C@@]12C
CC50 at 48 h [1]: 33.6 µM
selectivity ratio [2]: 3.2
EC50 (Influenza A virus; Influenza A virus, pdm09, MDCK): 10.4 µM

CC[N+](C)(CC)CCN/C(C)=C1\C(=O)C=C2Oc3c(C(C)=O)c(O)c(C)c(O)c3[C@@]2(C)C1=O
CC50 at 48 h [1]: 121 µM
selectivity ratio [2]: 21.9
EC50 (Influenza A virus; Influenza A virus, pdm09, MDCK): 5.5 µM

CC(=O)c1c(O)c(C)c(O)c2c1OC1=Cc3c(c(C)nn3-c3ccccc3)C(=O)[C@@]12C
CC50 at 48 h [1]: 769 µM
selectivity ratio [2]: 12.4
EC50 (Influenza A virus; Influenza A virus, pdm09, MDCK): 62.2 µM

CC[N+](C)(CC)CCN/C(C)=C1\C(=O)C=C2Oc3c(C(C)=O)c(O)c(C)c(O)c3[C@]2(C)C1=O
CC50 at 48 h [1]: 34.2 µM
selectivity ratio [2]: 2.7
EC50 (Influenza A virus; Influenza A virus, pdm09, MDCK): 12.5 µM

CC(=O)c1c(O)c(C)c(O)c2c1OC1=CC(=O)/C(=C(/C)Nc3cccc(Br)c3)C(=O)[C@]12C
CC50 at 48 h [1]: 97.8 µM
selectivity ratio [2]: 10
EC50 (Influenza A virus; Influenza A virus, pdm09, MDCK): 9.8 µM
